Like-named read-outs stand apart in the source and are kept apart here.

The values below come from article PMC4196715 (American journal of transplantation : official journal of …, 2014).

The conditions of series [1]: mice, oral administration; cited from earlier work.
Series [2] concerns B6 CD3+ T cells (CD4+ and CD8+ T cell proliferation). The experiment in a line: T cell proliferation by CFSE dilution after anti-CD3/CD28 bead stimulation. In kind it is cell-based, mouse. The method in brief: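 B6 CD3+ T cells were isolated by negative selection and CFSE-labelled. 1×10^5 cells were stimulated with 2.5×10^4 CD3/CD28 Dynabeads for 5 days. Test compound (10 mM DMSO stock) was added at the start of culture, from 1.95 to 1000 nM. CFSE dilution was gated on CD4+ or CD8+ cells and expressed as percent suppression versus stimulated cells without inhibitor. n=3–4 experiments; means ± SD; t tests.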

For series [3] the following is noted: ref Dr. A.D. McCormick, Astrazeneca, UK, personal communication; cited from earlier work.
Series [4] is described as follows: Pharmacokinetics after i.p. administration. In kind it is in vivo, mice. The note with it: for AUC 0-infinity / Apparent volume of distribution / Disposition rate constant: i.p., AZD8055 10 mg/kg plasma, RAPA 1 mg/kg whole blood; for concentration at 8 h: 10 mg/kg; for half-life: plasma (AZD8055), whole blood (RAPA), ip.
The subject of series [5] is splenic CD4+ and CD8+ T cells of heart graft recipients. In kind it is in vivo, mouse. The following applies: for CD4+ T cell IFNγ production enhanced by transplantation / CD8+ T cell IFNγ production enhanced by transplantation: splenocytes, day 10–11 post-transplant.
For series [6] the following is noted: oral dosing, Phase I; cited from earlier work.
Series [7] concerns BALB/c to B6 cardiac allograft model. It counts as in vivo, mouse. The note with it: for graft histology on days 10–11: H&E, no-IS grafts showed severe cellular rejection; for Foxp3 mRNA expression in allografts: PCR, RAPA being superior to AZD8055; for enhancement of graft-infiltrating Foxp3+ Treg: immunoperoxidase staining of allograft, vs no IS.
A short description of a further series: Renal function. It counts as in vivo, mouse. The following applies: after 10 days of treatment. Put shortly: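 B6 recipients of BALB/c heterotopic heart grafts were given test compound at 10 mg/kg twice daily i.p. (days 2–11) in PBS with 0.02% Tween 80 and 0.26% polyethylene glycol. Serum creatinine was measured after 10 days of treatment, n=4.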
The conditions of series [8]: i.v. administration, B6 mice; cited from earlier work.

A word on the half-life: it is how long it takes for the measured level to halve. For the compound `COc1ccc(-c2ccc3c(N4CCOC[C@@H]4C)nc(N4CCOC[C@@H]4C)nc3n2)cc1CO` [AZD8055, (5-{2,4-Bis[(3S)-3-methylmorpholin-4-yl]pyrido[2,3-d]pyrimidin-7-yl}-2-methoxyphenyl) methanol], in series [1], the half-life result is reported as “approximately 2 h”. In addition, the “concentrations at which AZD8055 surpassed the ability of RAPA to inhibit T cell proliferation” value in series [2] (CD4+ and CD8+ T cells, CD3/CD28 beads, 5 days) is listed as at least 200 nM. Further, in series [2] (concentrations tested between 1.95 nM and 1000 nM), the “concentration dependence of inhibition of T cell proliferation” value was “dose-related inhibitory effect”. In addition, the “fraction in plasma bound to plasma protein” value in [3] is “approximately 95%”. For the same compound, in [4], the “AUC 0-infinity” value was determined as 26.2 µg/mL/h, the “Apparent volume of distribution” value is 37 mL and the Disposition rate constant came to 0.205 h⁻¹. In [4] (mouse, in vivo), this compound returned a concentration at 8 h of 200 nM. For the same compound, the half-life in series [4] (mouse) was 3.4 h. In series [4] (mouse, plasma, intraperitoneal), this compound showed a concentration at 8 h of at least 200 nM. Further, the “percentage of IFN-producing CD4+ and CD8+ T cells compared with animals given RAPA” value in series [5] (day 20 post-transplant, not sustained at day 80) is given as “higher”. Further, in series [5], the “CD4+ T cell IFNγ production enhanced by transplantation” value is listed as “reaching the same levels as in naïve mice” and the “CD8+ T cell IFNγ production enhanced by transplantation” value is on record as “inhibited completely”. Also, the half-life in humans result in series [6] was “approximately 2 h”. For the same compound, in series [7], the “graft histology on days 10–11” value was “comparatively mild mononuclear cell infiltrate”, the “Foxp3 mRNA expression in allografts” value is “increased” and the “enhancement of graft-infiltrating Foxp3+ Treg” value is 7–10 fold. In the series “Renal function”, the “adverse effects on renal function” value was “No adverse effects”. Also, the serum creatinine levels in the series “Renal function” (n=4) was 0.2 mg/dL.
Turning to `CO[C@H]1C[C@@H]2CC[C@@H](C)[C@@](O)(O2)C(=O)C(=O)N2CCCC[C@H]2C(=O)O[C@H]([C@H](C)C[C@@H]2CC[C@@H](O)[C@H](OC)C2)CC(=O)[C@H](C)/C=C(\C)[C@@H](O)[C@@H](OC)C(=O)[C@H](C)C[C@H](C)/C=C/C=C/C=C/1C` [RAPA, rapamycin], the half-life in series [8] is recorded as 6.4 h. Further, in series [4], the “AUC 0-infinity” value amounted to 1.93 µg/mL/h, the “Apparent volume of distribution” value was 74 mL and the Disposition rate constant came to 0.141 h⁻¹. This compound gave a half-life in series [4] (mouse) of 4.9 h. In series [4] (mouse, whole blood, intraperitoneal, 1 mg/kg), this compound yielded a concentration at 24 h above 10 nM. In addition, in series [5], the “CD4+ T cell IFNγ production enhanced by transplantation” value is given as “more effective inhibition” and the “CD8+ T cell IFNγ production enhanced by transplantation” value was “inhibited completely”. The “recipients with long-term graft survival (>80 days)” value in [7] (10-day course, AZD8055 10 mg/kg twice daily i.p., RAPA 1 mg/kg/day i.p.) is “fifty”. For the same compound, in series [7], the “graft histology on days 10–11” value was “comparatively mild mononuclear cell infiltrate”, the “Foxp3 mRNA expression in allografts” value is reported as “increased” and the “enhancement of graft-infiltrating Foxp3+ Treg” value was 7–10 fold.
